GSK3B inh = blocks human GSK3beta kinase activity; P49841; GST-GSK3beta kinase, ADP-Glo luminescence, 60 min; hits give low values; activity score (negative = inhibition), % at 10 µM; 300,000 compounds, 0.038% hits;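 active = more than half of replicate wells score below -50%, meaning over 50% inhibition versus plate controls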;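 also: 0% = median DMSO wells and -100% = median GW8510 positive control wells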
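Test system – GST-tagged human GSK3beta kinase, cell-free · Incubation – 60 min enzyme reaction, room temperature · Signal – ADP-Glo luminescence · Also added – peptide substrate and ATP at 25 µM · Controls – DMSO neutral wells and GW8510 at 20 µM as positive · Buffer or medium – Tris/MgCl2 kinase buffer · Measure – Luminescence-derived activity versus plate DMSO and GW8510 wells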
STK33 inh = human STK33 kinase inhibition. 320,000 compounds, 0.073% hits. purified STK33, MBP phosphorylation, ADP-Glo luminescence. Q9BYT3. AID 2661. inhibition, % at 10 µM;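 active = inhibition at or above 25%, using the most active replicate where run in duplicate; inactive = inhibition below 25%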
DYRK1A inh = blocks rat Dyrk1A kinase activity. AID 504441. inhibition, % at 12.5 µM. Q63470. ADP-Glo luminescence, NFATc1 peptide. 310,000 compounds, 0.43% hits; in the data active = inhibition above about 50%;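 also: plate controls were vehicle with enzyme for no effect and no enzyme for full effect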
GSK3 alpha inh = blocks human GSK-3 alpha kinase; AID 2650; 320,000 compounds, 0.1% hits; ADP-Glo luminescence, 60 min; P49840; inhibition, % at 10 µM;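 active = more than half of replicates show inhibition above 20%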;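 also: GST-tagged GSK-3 alpha with peptide substrate and 25 µM ATP; 0% = DMSO neutral wells and 100% = GW8510 positive control wells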
Target sequence (P49840 whole entry, looked up): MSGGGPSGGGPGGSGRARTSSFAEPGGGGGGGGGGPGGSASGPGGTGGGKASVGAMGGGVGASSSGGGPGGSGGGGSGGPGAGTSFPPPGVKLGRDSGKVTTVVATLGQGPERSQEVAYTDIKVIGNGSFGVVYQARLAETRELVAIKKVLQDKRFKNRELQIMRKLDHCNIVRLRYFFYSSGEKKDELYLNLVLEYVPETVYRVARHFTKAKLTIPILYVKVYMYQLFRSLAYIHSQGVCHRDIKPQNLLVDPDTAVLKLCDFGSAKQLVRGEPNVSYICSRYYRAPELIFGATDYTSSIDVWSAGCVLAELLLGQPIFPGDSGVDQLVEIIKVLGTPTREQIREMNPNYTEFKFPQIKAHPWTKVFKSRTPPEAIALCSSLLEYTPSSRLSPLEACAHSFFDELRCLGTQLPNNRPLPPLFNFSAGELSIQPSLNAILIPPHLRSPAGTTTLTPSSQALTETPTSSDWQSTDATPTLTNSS
* = called active by the depositor; x = no result shown; ! = a repeat was not active. The sample as a whole holds a higher share of hits than the screen did.

SMILES	GSK3B inh	STK33 inh	DYRK1A inh	GSK3 alpha inh
CC[N+](C)(C)CC/C=C1/c2ccccc2Sc2ccc(Cl)cc21	-5	-1	x	0
COc1ccc(S(=O)(=O)Nc2ccc(NC(C)=O)cc2)cc1Br	5	1	1	3
Cc1cccc(/C(N)=N/OC(=O)c2ccc3c(c2)OCO3)c1	-25	32*	23	35
CN(C)CCCNc1nc(N)c([N+](=O)[O-])c(NC2CCCCC2)n1	-81*	3	23	98*
CC1(C)Cc2cccc(C(=O)Nc3ccc(Cl)cc3)c2O1	1	-1	14	2
COCCn1c(C)cc(/C=C2/NC(=O)N(c3ccc(Cl)cc3)C2=O)c1C	3	1	-3	2
NS(=O)(=O)c1ccc(N2CCN(C(=O)c3ccco3)CC2)nc1	x	0	-4	0
C#CCOCCOCCOCCNc1nc(N2CCN(C(=O)CCCCCCCCCCNC(=O)[C@H]([C@@H](C)CC)n3cc(CCCCN=C(N)N)nn3)CC2)nc(N2CCN(C(=O)CCCCCCCCCCNC(=O)[C@H](CCCCN)n3cc(C[C@@H](C)CC)nn3)CC2)n1	x	30*	x	17
N#C/C(=N\Nc1c(Cl)cccc1Cl)C(=O)NN	-24	14	5	75*
CCCN(CCC)CCCNc1ccc2nnc(-c3ccc(F)cc3)n2n1	-44	2	13	56*
O=C1c2cc(O)cc(O)c2C(=O)c2c1cc(O)c([C@@H](CO)CCO)c2O	-6	12	24	15
CCOC(=O)c1cnc2ccc(OC)cc2c1Nc1ccc(N2CCN(C)CC2)cc1	-59*	0	44	84*
COc1cccc(OC)c1CN1CCCC(C(=O)c2ccccc2SC)C1 (stereo unspecified)	1	1	-2	-4
N=C1/C(=C\c2ccc(SCc3ccccc3)o2)C(=O)N=C2SC(CC(=O)N3CCOCC3)=NN12	0	-1	-5	-3
CC(=O)Oc1ccc2occ(C(=O)c3cccs3)c2c1	-17	0	10	43
CCNc1c(NS(=O)(=O)c2ccc(OC)cc2)c(=O)oc2ccccc12	x	-3	4	-1
CC1=NNC(=O)C1C(c1ccccc1)C1C(=O)NN=C1C (stereo unspecified)	-2	0	x	x
O=C1c2ccccc2-c2onc3ccc(NCCCn4ccnc4)c1c23	-29	48*	x	63*
O=c1[nH][nH]c2c(N=Cc3ccccc3O)ccc(F)c12	x	x	58*	x
N#C/C(=C/c1ccccc1)C(=O)NCc1ccccc1	4	-1	1	-1
O=C(Cc1cccc(NC(=O)C2CCCN(C(=O)C3CCCCC3)C2)c1)Nc1cccc(C(=O)N2CCCC2)c1 (stereo unspecified)	x	1	4	-2
CCc1ncc(CN2CCCCC2C(=O)Nc2ccc(Oc3ccccc3)nc2)cn1 (stereo unspecified)	3	0	-1	-1
O=C1NC2c3ccccc3C(=O)N2c2c1cnn2-c1ccccc1 (stereo unspecified)	0	28*	18	12
Cc1ccc(Nc2nc(N)c([N+](=O)[O-])c(NCCO)n2)cc1C	-11	2	7	42
c1nc(N2CCCC2)c2[nH]cnc2n1	-1	31*	18	14
SMILES	GSK3B inh	STK33 inh	DYRK1A inh	GSK3 alpha inh
N#C/C(=N\Nc1ccccc1Cl)C(=O)c1ccccc1	0	0	-7	-2
CCN(CC)c1ccc(Nc2nc(N3CCOCC3)c3ccccc3n2)cc1	0	28*	7	1
O=C1Nc2cc(C(=O)NCCCN3CCCC3)ccc2S/C1=C/c1ccccc1F	-67*	1	-1	42
CC(=O)Nc1ccc(S(=O)(=O)N(C)c2ccc(OCCOc3ccccc3F)cc2)cc1	x	-5	2	0
O=C1NCCc2c1[nH]c1ccccc21	-1	3	23	5
O=C(Oc1ccccc1)c1ccc2c(c1)C(=O)N(Cc1ccncc1)C2=O	-1	-2	13	-1
CCN(CC)Cc1c(C(=O)N/N=C/c2ccccn2)nnn1-c1nonc1N	-54*	1	-6	60*
Cc1c(CN(C)C)c2c(n1Cc1ccccc1)C(=O)c1ccc(Br)cc1-2	-5	-1	-6	-1
N=C1/C(=C/c2ccc(-c3cccc(C(=O)O)c3)o2)C(=O)N=C2SC(CC(=O)N3CCOCC3)=NN12	4	6	79*	4
CCn1c2ccc(Cl)cc2c2nc3ccccc3nc21	1	2	x	x
Clc1ccccc1CSc1nnc(-c2ccncc2)o1	1	0	30	54*
N#Cc1c2n(c3c(=S)nc[nH]c13)CCCCC2	-92*	3	29	102*
Nc1nc(-c2cc(O)ccc2[N+](=O)[O-])cc(-c2ccccc2)c1[N+](=O)[O-]	-2	28*	23	2
Cc1cccc(N=c2oc3cc(O)ccc3cc2C(N)=O)c1	0	19	-6	56*
O=C(c1ccc2c3n(nc2c1)-c1ccccc1CO3)N1CCCCC1	-19	27*	44	32
CCOC(=O)Cc1nnc(NC(=O)COc2ccc(C)cc2)s1	-1	27*	3	0
CC(C)n1c(/N=C/c2ccccc2O)nc2ccccc21	2	0	9	11
C=CC(=O)Nc1cccc(Nc2nc(N[C@H]3CC[C@H](N(C)C)CC3)nc3c2ncn3C(C)C)c1	x	x	88*	x
COc1ccccc1-c1c(C)oc2cc(OCC(=O)OCc3ccccc3)ccc2c1=O	-3	-2	-6	0
CCOc1ccc(N2CC(C(=O)NC3CCSC3=O)CC2=O)cc1 (stereo unspecified)	-2	1	12	-2
CCN(CC)Cc1c(C(=O)N/N=C/c2cccs2)nnn1-c1nonc1N	-3	-1	14	76*
CCOC(=O)c1[nH]c2ccc(OC)cc2c1NC(=O)OC	0	0	-2	x
COc1ccc(CN(C(=O)c2cc(=O)c3ccccc3o2)C2CCS(=O)(=O)C2)cc1OC (stereo unspecified)	0	x	-1	x
Nc1nc(NCCOCCO)nc(NC2CCCCC2)c1[N+](=O)[O-]	-7	3	20	52*
COc1cccc(Oc2nc(-c3ccncc3)nc3ccccc23)c1	2	0	x	-4
SMILES	GSK3B inh	STK33 inh	DYRK1A inh	GSK3 alpha inh
CS(=O)(=O)N(CC(=O)N1CCC(C(N)=O)CC1)c1cc(C(F)(F)F)ccc1Cl	-2	-2	-6	1
CCCCCCCCCC[N+](C)(C)CC/C=C1/c2ccccc2Sc2ccc(Cl)cc21	-6	32*	-4	5
O=C(CC1Sc2ccccc2NC1=O)NNc1ccc(F)cc1 (stereo unspecified)	x	x	-4	x
N#Cc1ccccc1CSc1nnc(-c2ccncc2)o1	-52*	2	26	21
Cc1ccc(CSc2nnc(SCC(=O)N/N=C/c3ccc(C(=O)O)cc3)s2)cc1	-10	-1	-6	3
CC1CCCCN1CCNC(=O)c1cc2c(=O)n(C)c3ccccc3c2n1C (stereo unspecified)	0	4	50*	0
